Active and inactive are the calls of the source. No cut-off for these calls is given here.

Among the data in ChEMBL document CHEMBL4342502, “Synthesis and Antichlamydial Activity of Molecules Based on Dysregulators of Cylindrical Proteases” (J Med Chem, 2020) are inhibition and Activity values, retold here.

For data set [1], the system named is Chlamydia trachomatis. The data set can be described thus: Anti-chlamydial activity against Chlamydia trachomatis Serovar LGV-L2 infected in Hep2 cells assessed as inhibition of chlamydial inclusion at 50 ug/ml treated at 8 hrs post infection and measured at 24 hrs post-infection by immunofluorescence assay. In kind it is functional, organism-based. The procedure, abridged:
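HEp-2 cells infected with C. trachomatis serovar L2. Compounds at 50 μg/mL added 8 hpi; inclusion number and size assessed by immunofluorescence at 24 hpi against untreated cells. Cell morphology and viability checked by phase-contrast microscopy.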

The subject of data set [2] is Chlamydia trachomatis. Kind of data set: Anti-chlamydial activity against Chlamydia trachomatis Serovar LGV-L2 infected in Hep2 cells assessed as reduction in chlamydial infectivity by measuring decrease in inclusion forming units at 50 ug/ml treated at 8 hrs post-infection and 24 hrs later re-infecting fresh Hep2 cells monolayer with infected cells and measured at 24 hrs post re-infection by immunofluorescence staining based microscopy analysis. The data set is classed as functional, organism-based. Put shortly: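 HEp-2 cells in DMEM with 10% FBS, infected with C. trachomatis L2 at MOI 1. Compounds added 8 hpi in triplicate; DMSO stocks at 50 mg/mL. At 24 hpi lysates collected in sucrose storage medium, frozen at −80 °C, and used to infect fresh HEp-2 monolayers in 10-fold dilutions. After 24 h, stained with goat anti-MOMP and Alexa488 secondary. Inclusions counted in 15 fields at 20x; IFU = mean count per field corrected for dilution.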

Data set [3] relates to Staphylococcus aureus. The data set can be described thus: Antibacterial activity against Staphylococcus aureus JE2 assessed as bacterial growth inhibition at 32 ug/ml measured after 16 hrs by broth microdilution method. In kind it is functional, organism-based. Put shortly:
(§1)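 Broth microdilution in Mueller Hinton broth, triplicate. Direct colony suspension at 1.5 x 10^8 CFU/mL diluted to ~10^5 CFU/mL. Serial dilutions made from DMSO stocks at 1 mg/mL; vancomycin positive control, blank medium negative control. Incubated 16 h at optimum temperature. MIC is the lowest concentration without visible growth at 600 nm; mean of triplicate determinations.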

The test system of data set [4] is Staphylococcus aureus. Kind of data set: Antibacterial activity against methicillin-resistant Staphylococcus aureus ATCC 43300 assessed as bacterial growth inhibition at 32 ug/ml measured after 16 hrs by broth microdilution method. The data set is classed as functional, organism-based.
The subject of data set [5] is Escherichia coli. The data set can be described thus: Antibacterial activity against Escherichia coli ATCC 25922 assessed as bacterial growth inhibition at 32 ug/ml measured after 16 hrs by broth microdilution method. The data set is classed as functional, organism-based.
Data set [6] concerns Escherichia coli. Kind of data set: Antibacterial activity against Escherichia coli K12 assessed as bacterial growth inhibition at 32 ug/ml measured after 16 hrs by broth microdilution method. The data set is classed as functional, organism-based. To be noted: K-12. The procedure, abridged: as §1
In a further data set the test system is Pseudomonas aeruginosa. The data set can be described thus: Antibacterial activity against Pseudomonas aeruginosa ATCC 27853 assessed as bacterial growth inhibition at 32 ug/ml measured after 16 hrs by broth microdilution method. The data set is classed as functional, organism-based.
For a further data set, the system named is Klebsiella pneumoniae. Kind of data set: Antibacterial activity against Klebsiella pneumoniae ATCC 700603 assessed as bacterial growth inhibition at 32 ug/ml measured after 16 hrs by broth microdilution method. The data set is classed as functional, organism-based.
The test system of a further data set is Acinetobacter baumannii. The data set can be described thus: Antibacterial activity against Acinetobacter baumannii ATCC 19606 assessed as bacterial growth inhibition at 32 ug/ml measured after 16 hrs by broth microdilution method. The data set is classed as functional, organism-based. To be noted: ATCC 19606 = CIP 70.34 = JCM 6841.
The test system of the next data set is Candida albicans. The data set can be described thus: Antifungal activity against Candida albicans ATCC 90028 assessed as fungal growth inhibition at 32 ug/ml measured after 16 hrs by broth microdilution method. The data set is classed as functional, organism-based.
Another data set has as its system Cryptococcus neoformans. Kind of data set: Antifungal activity against Cryptococcus neoformans var. grubii H99 ATCC […] as fungal growth inhibition at 32 ug/ml measured after 16 hrs by broth microdilution method. In kind it is functional, organism-based. Particulars: var. grubii H99 ATCC 208821.
Data set [7] deals with Staphylococcus aureus. Kind of data set: Antibacterial activity against Staphylococcus aureus JE2 assessed as bacterial death up to 256 ug/ml measured after 16 hrs by broth microdilution method. In kind it is functional, organism-based. Put shortly:
as §1

The subject of data set [8] is Escherichia coli. The data set can be described thus: Antibacterial activity against Escherichia coli K12 assessed as bacterial death up to 256 ug/ml measured after 16 hrs by broth microdilution method. The data set is classed as functional, organism-based. To be noted: K-12. The procedure, abridged: as §1
The nature of data set [9]: Mutagenicity in Drosophila melanogaster somatic cells assessed as frequency of clone formation in HB crosses at 0.25 to 1 mM by SMART assay. In kind it is ADME. Particulars: 1000 µM. The procedure, abridged: (§2)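 Drosophila SMART wing-spot assay, ST and HB crosses. Third-instar larvae (72 ± 4 h) placed on hydrated instant mashed potato medium containing compound at 0.25, 0.5 or 1.0 mM final. Negative control: water with 1% Tween-80 and 3% ethanol. Statistics by Frei and Würgler two-sided U test, P≤0.05.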

Data set [10] is described as follows: Mutagenicity in Drosophila melanogaster somatic cells assessed as frequency of clone formation in ST crosses at 0.25 to 1 mM by SMART assay. In kind it is ADME. To be noted: 1000 µM. The procedure, abridged:
as §2

Data set [11] is described as follows: Toxicity in Drosophila melanogaster assessed as survival rate at 0.25 to 1 mM. Particulars: 1000 µM. Put shortly:
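Drosophila SMART assay using third-instar larvae (72 ± 4 h) from ST and HB crosses. Larvae exposed in hydrated instant mashed-potato medium at 0.25, 0.5 and 1.0 mM final. Vehicle control: water with 1% Tween-80 and 3% ethanol. Survival of treated groups compared statistically with the vehicle control.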

In another data set the test system is HaCaT. The data set can be described thus: Cytotoxicity against immortal human HaCaT cells assessed as reduction in cell viability at 50 ug/ml after 24 hrs by CCK-8 assay. In kind it is cell-based. The procedure, abridged:
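HeLa 229 and HaCaT cells in DMEM with 10% FBS and 1% penicillin/streptomycin, 37 °C, 5% CO2, seeded at 5000 cells/well. Next day treated with 50 μg/mL in triplicate, with matching DMSO controls. After 24 h, CCK-8 added for 2 h; corrected absorbance read at 450 nm.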

Data set [12] in a line: Activation of recombinant human C-terminal 6xHis-tagged ClpP expressed in Escherichia coli assessed as induction of casein degradation at 0.1 to 1 uM using FITC-labelled casein as substrate pretreated with enzyme for 30 mins followed by substrate addition and measured every 3 mins for 3 hrs in absence of AAA+ chaperone by fluorescence based tecan-plate reader assay. Put shortly:
(§3)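 Recombinant C-terminal His6-tagged ClpP, expressed in a clpAPX-null E. coli strain and purified (mammalian ClpP without mitochondrial signal, codon-optimized). ClpP at 1 or 0.1 μM (E. coli), 1 μM (human, mouse) or 6 μM (chlamydial ClpP1 and ClpP2) preincubated with compound or DMSO, 30 min, 32 °C, in HEPES pH 7.6/KCl/MgCl2/DTT/glycerol buffer. 20 μM FITC-casein then added. Fluorescence (ex 490/em 525 nm) read every 3 min for 3 h. At least three runs on at least two protein preparations.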

Data set [13] is described as follows: Activation of recombinant mouse C-terminal 6xHis-tagged ClpP expressed in Escherichia coli assessed as induction of casein degradation at 0.1 to 1 uM using FITC-labelled casein as substrate pretreated with enzyme for 30 mins followed by substrate addition and measured every 3 mins for 3 hrs in absence of AAA+ chaperone by fluorescence based tecan-plate reader assay. The procedure, abridged:
as §3

Data set [14] has as its target ATP-dependent Clp protease proteolytic subunit (Escherichia coli (strain K12)) (UniProt P0A6G7). Kind of data set: Activation of recombinant Escherichia coli ClpP assessed as induction of casein degradation at 0.1 to 1 uM using FITC-labelled casein as substrate pretreated with enzyme for 30 mins followed by substrate addition and measured every 3 mins for 3 hrs in absence of AAA+ chaperone by fluorescence based tecan-plate reader assay. The procedure, abridged: as §3

ATP-dependent Clp protease proteolytic subunit (Escherichia coli (strain K12)), sequence (P0A6G7 whole entry): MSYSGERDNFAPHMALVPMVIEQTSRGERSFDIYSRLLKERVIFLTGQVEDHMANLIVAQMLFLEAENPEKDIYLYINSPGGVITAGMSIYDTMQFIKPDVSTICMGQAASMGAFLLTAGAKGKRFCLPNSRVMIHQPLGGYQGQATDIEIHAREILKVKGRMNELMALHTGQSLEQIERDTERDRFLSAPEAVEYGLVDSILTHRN

On to `Cc1ccccc1N1CCN(C(=O)C(C)(C)S(=O)(=O)c2ccc(C(F)(F)F)cn2)CC1`, for which the inhibition entry in the data set on Chlamydia trachomatis [1] and with Chlamydia trachomatis [2] was “Active” each time. Moreover, the inhibition result in the data set with Staphylococcus aureus [3], with Staphylococcus aureus [4], in the data set on Escherichia coli [5], with Escherichia coli [6], in the data set on Pseudomonas aeruginosa and in the data set with Klebsiella pneumoniae was “inactive” each time. In addition, the inhibition entry in the data set on Acinetobacter baumannii, in the data set on Candida albicans and in the data set on Cryptococcus neoformans was “inactive” throughout. The result with Staphylococcus aureus [7] and with Escherichia coli [8] was inactive.

In the case of `CC(C)(C(=O)N1CCN(Cc2cccc(Cl)c2)CC1)S(=O)(=O)c1ccc(C(F)(F)F)cn1`, the Activity result in data set [9], in data set [10] and in [11] was “Non-Toxic” in each case. Further, the inhibition result with Chlamydia trachomatis [1] and in the data set on Chlamydia trachomatis [2] was “Active” each time. Also, the inhibition entry in the data set on Staphylococcus aureus [3], in the data set on Staphylococcus aureus [4], with Escherichia coli [5], with Escherichia coli [6], in the data set on Pseudomonas aeruginosa and in the data set on Klebsiella pneumoniae was “inactive” in each case. Moreover, the inhibition entry in the data set on Acinetobacter baumannii, in the data set with Candida albicans and with Cryptococcus neoformans was “inactive” in each case.

`NCCBr`: the inhibition result with Staphylococcus aureus [3], in the data set with Staphylococcus aureus [4], in the data set on Escherichia coli [5], with Escherichia coli [6], in the data set with Pseudomonas aeruginosa and with Klebsiella pneumoniae was “inactive” throughout. For the same compound, the inhibition entry with Acinetobacter baumannii, in the data set on Candida albicans and in the data set with Cryptococcus neoformans was “inactive” each time. The result in the data set on Staphylococcus aureus [7] and with Escherichia coli [8] was inactive.

For `CC(C)(C(=O)NCCOc1ccccc1Cl)S(=O)(=O)c1ccc(C(F)(F)F)cn1`, the inhibition result with Chlamydia trachomatis [1] is “Active”. The inhibition entry with Staphylococcus aureus [3], with Staphylococcus aureus [4], with Escherichia coli [5], in the data set with Escherichia coli [6], in the data set on Pseudomonas aeruginosa and in the data set with Klebsiella pneumoniae was “inactive” throughout. For the same compound, the inhibition result with Acinetobacter baumannii, with Candida albicans and in the data set on Cryptococcus neoformans was “inactive” throughout. Besides, the outcome in the data set on Staphylococcus aureus [7] and in the data set on Escherichia coli [8] was inactive.

For the compound `Cc1ccc(CN2CCN(C(=O)C(C)(C)S(=O)(=O)c3ccc(C(F)(F)F)cn3)CC2)cc1`, the inhibition entry in the data set on Chlamydia trachomatis [1] is “Active”. Also, the inhibition entry in the data set with Staphylococcus aureus [3], in the data set on Staphylococcus aureus [4], with Escherichia coli [5], in the data set with Escherichia coli [6], in the data set with Pseudomonas aeruginosa and in the data set on Klebsiella pneumoniae was “inactive” throughout. Further, the inhibition result with Acinetobacter baumannii, in the data set on Candida albicans and in the data set with Cryptococcus neoformans was “inactive” throughout. Besides, the result in the data set on Staphylococcus aureus [7] and in the data set on Escherichia coli [8] was inactive. For the same compound, in the data set with HaCaT, the Activity entry was “Non-Toxic”.

For `CC(C)(C(=O)NCCSc1ccc(Cl)cc1)S(=O)(=O)c1ccccc1`, the inhibition result with Chlamydia trachomatis [1], in the data set with Staphylococcus aureus [3], in the data set with Staphylococcus aureus [4], in the data set on Escherichia coli [5], in the data set with Escherichia coli [6] and with Pseudomonas aeruginosa was “inactive” each time. In addition, the inhibition result with Klebsiella pneumoniae, with Acinetobacter baumannii, in the data set with Candida albicans and with Cryptococcus neoformans was “inactive” each time. Also, the Activity entry in data set [12] and in data set [13] was “Not Active” throughout. Moreover, the outcome in data set [14] was inactive.

For the compound `CC(C)(C(=O)NCCSc1ccccc1Cl)S(=O)(=O)c1ccccc1`, in the data set on Chlamydia trachomatis [1], the inhibition entry is “inactive”. Moreover, the Activity entry in data set [12] and in data set [13] was “Not Active” each time. Also, the outcome in [14] was inactive.

For the compound `CC(C)(C(=O)NCCSc1ccccc1Cl)S(=O)(=O)c1ccc(C(F)(F)F)cc1`, the inhibition entry with Chlamydia trachomatis [1] was “Active”. The inhibition result in the data set on Staphylococcus aureus [3], in the data set with Staphylococcus aureus [4], with Escherichia coli [5], in the data set on Escherichia coli [6], in the data set with Pseudomonas aeruginosa and with Klebsiella pneumoniae was “inactive” each time. The inhibition result in the data set with Acinetobacter baumannii, in the data set with Candida albicans and with Cryptococcus neoformans was “inactive” each time.

Consider `CC(C)(C(=O)NCCOc1ccccc1Cl)S(=O)(=O)c1ccccc1`, for which the inhibition entry in the data set on Chlamydia trachomatis [1], in the data set with Staphylococcus aureus [3], with Staphylococcus aureus [4], in the data set with Escherichia coli [5], in the data set on Escherichia coli [6] and in the data set on Pseudomonas aeruginosa was “inactive” each time. Besides, the inhibition result in the data set on Klebsiella pneumoniae, in the data set with Acinetobacter baumannii, in the data set on Candida albicans and in the data set on Cryptococcus neoformans was “inactive” in each case. The Activity entry in data set [11] was “Non-Toxic”.

For `CC(C)(C(=O)NCCOc1ccccc1Cl)S(=O)(=O)c1ccc(C(F)(F)F)cc1`, the inhibition entry with Chlamydia trachomatis [1] was “Active”. Further, the inhibition result in the data set with Staphylococcus aureus [3], with Staphylococcus aureus [4], with Escherichia coli [5], with Escherichia coli [6], in the data set with Pseudomonas aeruginosa and in the data set with Klebsiella pneumoniae was “inactive” throughout. Further, the inhibition entry in the data set on Acinetobacter baumannii, in the data set on Candida albicans and with Cryptococcus neoformans was “inactive” in each case.
